Results filed as inconclusive are left out. The source made the active and inactive calls.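 How the source made its calls: active means compounds raising caspase signal whose fitted AC50 is at or under a set limit scaled from top dose; inconclusive means flat fit at middling activation, or poor curve fit; inactive means the rest.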
Experiments:
[1] = system: MEWO unprimed cells, caspase-3/7 Glo luminescence, 3 h; assay: caspase-3/7 activation in unprimed MEWO cells, dose response, counter-screen for Bcl2-A1 inhibitor project, cell-based, caspase-Glo luminescence, dry powder (AID 488948)
Method in brief: (§1)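 Assay system: unprimed MEWO cells expressing A1, no BIM or tBID priming / Input: 2500 cells/well / Technique: CaspaseGlo luminescence after 1 h at room temperature / Dosing: compound added by pin transfer, day after plating / Incubation: 3 h compound at 37 °C, 1 h CaspaseGlo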

[2] = as above; conditions: MEWO unprimed cells, caspase-3/7 Glo luminescence, 3 h, stronger effect = higher value
Method in brief: as §1

Compound: CCOC(=O)CSC1=N/C(=C/c2ccc(-n3cncn3)cc2)C(=O)N1C(C)=O
- AC50 [1]: > 150 µM (inactive)

Compound: Cc1cccc(CS(=O)(=O)c2ncc(Cl)c(C(=O)Nc3nnc(C(C)C)s3)n2)c1
- max caspase activation ([2]; at 150 µM): -3.23% (inactive)

Compound: Cc1cc(C(=O)CCl)c(C)n1CCc1ccc(Cl)cc1
- AC50 [1]: 18.4 µM

Compound: Cc1c(CCOC(=O)c2ccc(N3CCOCC3)c([N+](=O)[O-])c2)sc[n+]1CC#N
- AC50 [1]: > 100 µM (inactive)

Compound: Cn1c(=NC(=O)CCl)sc2ccccc21
- max caspase activation ([2]; at 0.068 µM): -1.67% (inactive)

Compound: O=C(Oc1cccc(/C=N/Nc2nc(Nc3ccccc3)nc(N3CCOCC3)n2)c1)c1ccco1
- max caspase activation ([2]; at 68 µM): 2.05% (inactive)

Compound: CC(C)(C)n1nc(-c2ccc(Cl)cc2)c2c(N)ncnc21
- max caspase activation ([2]; at 150 µM): 4.52% (inactive)

Compound: Cc1ccc(Sc2c([N+](=O)[O-])c(=O)n(C)c3ccccc23)cc1
- max caspase activation ([2]; at 100 µM): 3.9% (inactive)

Compound: COc1cccc(C(=O)C(C#N)=C(SC)SC)c1
- max caspase activation ([2]; at 150 µM): -3.79% (inactive)

Compound: Cc1ccc(CS(=O)(=O)c2ncc(Cl)c(C(=O)Nc3nnc(C(C)C)s3)n2)cc1
- max caspase activation ([2]; at 100 µM): -3.83% (inactive)

Compound: COc1cc(/C=C(/C#N)c2nc3ccccc3[nH]2)ccc1OCC(=O)Nc1ccccc1C(C)C
- max caspase activation ([2]; at 9 µM): 2.17% (inactive)

Compound: O=C(CCl)N=c1sccn1Cc1ccccc1Cl
- AC50 [1]: > 150 µM (inactive)

Compound: Nc1nc(F)nc2c1ncn2[C@@H]1O[C@H](CO)[C@@H](O)[C@H]1O
- max caspase activation ([2]; at 0.1 µM): 2.46% (inactive)

Compound: CCc1nnc(NC(=O)c2nc(S(=O)(=O)Cc3ccccc3)ncc2Cl)s1
- max caspase activation ([2]; at 0.068 µM): -1.73% (inactive)

Compound: C=C1[C@@H](C)[C@H]2[C@H](Cc3ccccc3)NC(=O)[C@]23OC(=O)/C=C\[C@H](O)CCC[C@@H](C)C/C=C/[C@H]3[C@@H]1O
- max caspase activation ([2]; at 2.6 µM): 2.11% (inactive)

Compound: COc1ccc(N(C(=O)CCl)C(C(=O)NCCc2ccccc2)c2cccs2)cc1Cl (centres undefined)
- AC50 [1]: 15.6 µM

Compound: CC(=O)N[C@H]1[C@H](O[C@H]2CC[C@@]3(C)C(CC[C@]4(C)C3CC=C3[C@@H]5CC(C)(C)CC[C@]5(C(=O)OC5OCC(O)C(O)C5O)C(O)C[C@]34C)C2(C)C)O[C@H](COC2OCC(O)C(OC3OCC(O)C(O)C3O)C2O)[C@@H](O[C@@H]2O[C@@H](C)[C@H](O)[C@@H](O)[C@H]2O[C@@H]2O[C@@H](C)[C@H](O)[C@@H](O)[C@H]2O)[C@@H]1O (some centres undefined)
- max caspase activation ([2]; at 135 µM): -2.6% (inactive)

Compound: C/C1=C/C(=O)O[C@@H]2C[C@@H](CC[C@H](C)/C=C\CC1)O[C@@](O)(C1CSC(=O)N1)C2 (some centres undefined)
- max caspase activation ([2]; at 46 µM): 1.79% (inactive)

Compound: CCSc1nnc(NC(=O)c2nc(S(=O)(=O)Cc3ccc(F)cc3)ncc2Cl)s1
- max caspase activation ([2]; at 150 µM): -5.59% (inactive)

Source: PubChem BioAssay AID488948 (Broad Institute, 2010)
